Laboratory results: article PMC11982377 (Communications Biology, 2025)
“Also recorded” adds a separate entry of the source.

Columns and labels:
[1] = tested on: Sf9 cells; test: PROTAC cellular permeability and distribution measured by LCMS; assay type: in vitro ADME, Spodoptera frugiperda; details: 10 µM, 24 h
[2] = molecular target: T1, sfWDS (Spodoptera frugiperda, UniProt A0A2H1VC02); test: Sf9 cell degradation assay; assay type: cell-based; details: Sf9 cells
In short: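 Sf9 cells in ESF921 medium, split into 1e6-cell aliquots and treated 24 h with test compound or DMSO. For sfWDS, some treatments at 10 μM ± bortezomib 10 μM. Lysed in Tris-SDS, then acetone precipitation, urea reduction/alkylation, Trypsin/LysC digest and MCX cleanup. Stable-isotope peptide standards spiked in; targeted MS. Signal normalised to isotope and total peptide, as % of DMSO. n = 4. Dose-response by 4-parameter fit.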

[3] = tested on: WDR5; details: MV4-11 cells ref 34; cited from earlier work
[4] = molecular target: T1, sfWDS; test: In vitro ubiquitination; assay type: biochemical; details: listed as MS67

## Cc1ncsc1-c1ccc([C@H](C)NC(=O)[C@@H]2C[C@@H](O)CN2C(=O)[C@@H](NC(=O)CNC(=O)c2ccc(F)c(-c3ccc(N4C[C@@H](C)N(C)[C@@H](C)C4)c(NC(=O)c4c[nH]c(=O)cc4C(F)(F)F)c3)c2)C(C)(C)C)cc1 [Compound 12]
[1]
  PROTAC in cells (of total PROTAC recovery, cells vs media): only detected at very low intracellular levels
[2]
  degradation of sfWDS in cell: did not demonstrate in cell degradation
[2]; listed as MS67
  degradation of sfWDS in cell: failed to prompt degradation of sfWDS; also recorded: did not show degradation in cells
[3]
  Dmax, degradation of WDR5: 94%
[4]
  IVQ Y/N (ubiquitination of sfWDS): polyubiquitination of sfWDS was observed in a dose-dependent manner
